Assay [1] deals with human metastatic melanoma UACC 903 cells. The settings on record: read-out: IC50, UACC 903 cells; MTS assay, ± SEM; ref Robertson et al. (2014); cited from earlier work. For orientation: Formazan colour is commonly taken as a measure of viable cells.
In assay [2] the test system is P. falciparum 3D7 parasites (asexual stage, ring stage). The assay is classed as cell-based, Plasmodium falciparum. The following applies: for Antimalarial activity, ranking among the three compounds tested: 2.5-20 μM, 24-72 h, microscopy. The method in brief:
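Sorbitol-synchronized P. falciparum 3D7 in human erythrocytes (37 °C, 5% O2/5% CO2/90% N2) was treated at ring stage (8–10 h post-invasion, 4–6% parasitemia) with 2.5, 5, 10 or 20 μM test compound, or left untreated. Aliquots were taken at 24, 48 and 72 h for Giemsa-stained thin smears. Percent parasitemia and stage (rings, trophozoites, schizonts) were scored by light microscopy.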

For assay [3], the system named is human normal skin fibroblast FF 2441 cells. The settings on record: read-out: IC50, FF 2441 cells; MTS assay, ± SEM; ref Robertson et al. (2014); cited from earlier work.
The next assay has as its system P. falciparum 3D7. The experiment in a line: Antimalarial activity by SYBR Green assay. It is filed as cell-based, Plasmodium falciparum. The settings on record: for IC50: mean of three independent experiments ± SEM; for Antimalarial activity: summary of IC50 results.
Assay [4] deals with P. falciparum gametocytes. The assay is classed as cell-based, Plasmodium falciparum. The following applies: 48 h. In a few lines:
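Gametocytes came from P. falciparum cultured continuously for 6–8 weeks at >10% parasitemia, with weekly sorbitol synchronization, in human erythrocytes at 37 °C under 5% O2/5% CO2/90% N2. Gametocyte cultures were exposed to test compound at 10 or 20 μM for 48 h alongside untreated controls. Giemsa-stained smears of culture pellets were then examined by light microscopy for gametocyte morphology.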

Setting [5] is: 2.5 μM, 48 h, treated at ring stage.
Setting [6] is: 2.5 μM, 72 h, treated at ring stage.
The mark [7] stands for this setting: 5 μM, 24 h, treated at ring stage.
Setting [8] is: 5 μM, 48 h, treated at ring stage.
Where [9] appears, read: 5 μM, 72 h, NVP = no viable parasites.
The mark [10] stands for this setting: 10 μM, 24 h, treated at ring stage.
The mark [11] stands for this setting: 10 μM, 48 h, ring-stage (R) parasites.
Setting [12] is: 10 μM, 72 h, NVP = no viable parasites.
Setting [13] is: 20 μM, 24 h, NVP = no viable parasites.
Setting [14] is: 20 μM, 72 h, NVP = no viable parasites.
The mark [15] stands for this setting: 20 μM, 48 h, ring-stage (R) parasites, NVP = no viable parasites.
The mark [16] stands for this setting: up to 20 μM, 48 h, ring stage treated.

“And” between values parts separate entries of the source, which are not always exact repeats. Identical values can stand only once. “Also recorded” adds a separate entry of the source. Like-named read-outs stand apart in the source and are kept apart here. Marks after values point to notes of the source that are not given here. Bounds are passed on as bounds.

Broadly, the IC50 is the point on the concentration scale where inhibition reaches its midpoint.

In the case of `CC(C)C1=CC2=CC[C@H]3[C@](C)(CN)CCC[C@]3(C)[C@H]2CC1` [4d, abietylamine], the 50% inhibitory concentration (IC50) in assay [1] is 2.1 ± 0.25 µM; in assay [3], 8.3 ± 0.41 µM; with P. falciparum 3D7 (read-out: IC50, 3D7, 72 h), 8.2 ± 0.48 µM. Further, the “Percent parasitemia and parasite growth stage” value in assay [2] (setting [5]) is recorded as 20.4 ± 1.3 (R) %; in assay [2] (setting [6]), 10.0 ± 0.5 (T) %; in assay [2] (setting [7]) it was 6.0 ± 0.4 (T) %; in assay [2] (setting [8]) it was 16.1 ± 1.5 (R) %; in assay [2] (setting [9]), 9.0 ± 0.4 (T) ^b %; in assay [2] (setting [10]) it was 4.3 ± 0.4 (T) %. The “Percent parasitemia and parasite growth stage” value in assay [2] (setting [11]) is listed as 10.1 ± 0.6%; in assay [2] (setting [12]), 8.3 ± 0.1 (T) ^b %; in assay [2] (setting [13]), 3.7 ± 0.3 (T) %; in assay [2] (20 μM, 48 h, ring-stage (R) parasites, NVP = no viable parasites, listed as Abietylamine) it was 2.4 ± 0.5%; in assay [2] (20 μM, 48 h, ring-stage (R) parasites, NVP = no viable parasites, listed as abietylamine) it was ~ 2.4%; in assay [2] (setting [14]) it was “NVP ^b”. For the same compound, the “Inhibition of parasite growth” value in assay [2] (2.5 μM, by 72 h) was “about 50%”. Also, the “Parasites developed into trophozoites” value in assay [2] (20 μM, 24 h period) was ~ 60%. In addition, in assay [2] (20 μM, 48 h, share of those that developed into trophozoites), the “Parasites at the trophozoite and schizont stages” value was ~ 45%. In assay [2] (20 μM, by 72 h), the “Effect on parasites” value is reported as “completely killed the parasites”. The “Antimalarial activity, ranking among the three compounds tested” value in assay [2] was “moderately active”.

Turning to `CC(C)c1ccc2c(c1)CC[C@H]1[C@](C)(CN)CCC[C@]21C` [compound 1, dehydroabietylamine], the half-inhibitory concentration (IC50) in assay [1] is 1.4 ± 0.24 µM; in assay [3], 8.9 ± 0.68 µM; in the assay with P. falciparum 3D7 (read-out: IC50, 3D7, 72 h), 1.8 ± 0.22 µM. Further, the “Gametocidal effect” value in assay [4] (10 μM) was “gametocytes shrunk and condensed into non-viable, rounded condensed bodies”; in assay [4] (20 μM), “completely lysed gametocytes”. Besides, the “Percent parasitemia and parasite growth stage” value in assay [2] (setting [5]) is given as 10.3 ± 1.3 (R) %; in assay [2] (setting [6]), 9.1 ± 0.5 (T) ^b %; in assay [2] (setting [7]) it was 5.5 ± 0.3 (T) %; in assay [2] (setting [8]) it was 6.1 ± 1.5 (T, S, R) %; in assay [2] (setting [9]), “NVP”; in assay [2] (setting [10]) it was 3.3 ± 0.3 (T) %. Besides, the “Percent parasitemia and parasite growth stage” value in assay [2] (10 μM, 48 h, ring-stage (R) parasites, listed as Dehydroabietylamine) is 2.5 ± 0.2%; in assay [2] (10 μM, 48 h, ring-stage (R) parasites, listed as dehydroabietylamine), ~ 2.5%; in assay [2] (setting [12]), “NVP”; in assay [2] (setting [13]), “NVP^c”; in assay [2] (setting [15]), “NVP”; in assay [2] (setting [14]), “NVP”. For the same compound, the “Parasites developed into trophozoites” value in assay [2] (10 μM, 24 h treatment) is recorded as ~ 60%. Also, the “Remaining trophozoites still at the trophozoite and schizont stages, unhealthy” value in assay [2] (10 μM, 48 h) is recorded as ~ 73%. In addition, the “Trophozoites matured into healthy schizonts” value in assay [2] (10 μM, by 48 h) was ~ 27%. For the same compound, the “Effect on parasite development” value in assay [2] (20 μM, 24 h) is reported as “completely inhibited parasite development into trophozoites”. Further, the “Antimalarial activity, ranking among the three compounds tested” value in assay [2] is on record as “most active”. Besides, the “Inhibition of parasite growth” value with P. falciparum 3D7 (setting [16]) is given as “efficiently inhibited parasite growth in a dose dependent manner”.

Turning to `CC(C)c1ccc2c(c1)CCC1C(C)(CNC(=O)c3ccccc3)CCCC21C` (stereo not drawn) [2d, N-dehydroabietylbenzamide], the IC50 was above 100 µM in assay [1]; above 100 µM in assay [3]; 0.36 ± 0.13 µM in the assay on P. falciparum 3D7 (read-out: IC50, 3D7, 72 h). Moreover, the “Antimalarial activity” value in the assay on P. falciparum 3D7 is “good to excellent antimalarial activity; also recorded: most potent antimalarial activity”.

With `CCC(=O)NCC1(C)CCCC2(C)c3ccc(C(C)C)cc3CCC12` (stereo not drawn) [2c, N-dehydroabietylpropionamide], the IC50 in assay [1] is 89.4 ± 3.3 µM; in assay [3] it was above 100 µM; in the assay with P. falciparum 3D7 (read-out: IC50, 3D7, 72 h), 13.3 ± 0.44 µM. The “Inhibition of parasite growth” value in the assay on P. falciparum 3D7 (20 μM, 72 h) is given as “complete inhibition”. For the same compound, the “Antimalarial activity” value in the assay with P. falciparum 3D7 is “good to excellent antimalarial activity”.

Take `CC(C)c1ccc2c(c1)CC[C@H]1[C@](C)(CNC(c3ccccc3)(c3ccccc3)c3ccccc3)CCC[C@]21C` [2f]: the IC50 in assay [1] was above 100 µM; in assay [3] it was above 100 µM; in the assay with P. falciparum 3D7 (read-out: IC50, 3D7, 72 h) it was ~90.6 µM and 90.6 µM. Further, the “Inhibition of parasite growth” value in the assay on P. falciparum 3D7 (20 μM, 72 h) is on record as “not inhibitory”.

For the compound `CC(C)C1=CC2=CC[C@@H]3[C@](C)(CCC[C@@]3(C)C(=O)O)[C@H]2CC1` [compound 3, abietic acid], the IC50 is above 100 µM in assay [1]; above 100 µM in assay [3]; around 82 µM in the assay with P. falciparum 3D7 (Plasmodium falciparum, 3D7, 72 h, read-out: IC50, 3D7, 72 h). For the same compound, the “Gametocidal effect” value in assay [4] (10 and 20 μM) is recorded as “no activity; also recorded: no effect on gametocytes”. Also, the “Percent parasitemia and parasite growth stage” value in assay [2] (setting [5]) is 21.6 ± 1.0 (R) %; in assay [2] (setting [6]) it was 20.6 ± 1.2 (T) %; in assay [2] (setting [7]), 6.0 ± 0.3 (T) %; in assay [2] (setting [8]), 22.0 ± 1.3 (R) %; in assay [2] (setting [9]), 20.6 ± 0.4 (T) %; in assay [2] (setting [10]), 5.7 ± 0.3 (T) %. In addition, the “Percent parasitemia and parasite growth stage” value is 22.3 ± 0.6 (R) % in assay [2] (setting [11]); 20.0 ± 0.2 (T) % in assay [2] (setting [12]); 5.9 ± 0.4 (T) % in assay [2] (setting [13]); 20.6 ± 0.9 (R) % in assay [2] (setting [15]); 15.1 ± 0.3 (T) % in assay [2] (setting [14]). Besides, the “Effect on parasite growth” value in assay [2] (20 μM, second life cycle) is listed as “noticeably inhibit parasite growth”; in assay [2] (2.5, 5, and 10 μM, 72 h culturing period), “no effect on parasite growth”. Besides, the “Antimalarial activity, ranking among the three compounds tested” value in assay [2] is on record as “negligibly active”. For the same compound, the “Inhibition of parasite growth” value in the assay with P. falciparum 3D7 (setting [16]) was “negligible activity”.

The values above are taken from paper PMC4480188 (Experimental parasitology, 2015).
